We go through 29 compounds from ChEMBL document CHEMBL1135622, “Use of the Kohonen neural network for rapid screening of ex vivo anti-HIV activity of styrylquinolines” (J Med Chem, 2002).

Each structure is given as a SMILES string.

Assay [1] has as its system Human immunodeficiency virus 1. The assay can be described thus: Cytotoxicity (C) and percentage of dead cells at 100 uM concentration. The format is functional. In short, it runs like this:
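CEM lymphocytes (RPMI-1640, 10% FCS) plated in triplicate and infected with cell-free HIV-1 NL4-3; virus removed after 2 h, drug at 100 µM added in DMSO in fresh medium for 72 h. Viability by MTT (7.5 mg/mL stock), 4 h at […], formazan dissolved in SDS/HCl, absorbance at 570 nm; value given as percentage of dead cells.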

For assay [2], the system named is Human immunodeficiency virus 1. Kind of assay: Ex vivo activity against residual viruses (% of nontreated infected cells) in cell supernatant at 100 uM concentration. In kind it is functional.
The subject of assay [3] is Human immunodeficiency virus 1. The assay can be described thus: Reduction of viral load in the cell supernatant. In kind it is functional, organism-based.
Assay [4] concerns Human immunodeficiency virus 1. The assay can be described thus: Inhibitory concentration against HIV-1 required for 50% reduction of viral load in the cell supernatant; Not reached. The format is functional, organism-based.

Compound `CC(=O)Nc1ccc(/C=C/c2ccc3ccc(C(=O)O)c(O)c3n2)cc1` displayed a Cytotoxicity in assay [1] of 88%. In assay [2], this compound came in with an RV of 0%.

As usually defined, the IC50 is the concentration that gives 50% inhibition. High values mean lower potency, low ones higher potency. With `O=C(O)c1ccc2ccc(/C=C/c3cc(O)c(O)c(I)c3)nc2c1O`, the Cytotoxicity in assay [1] amounted to 42%. The compound also gave a 50% inhibitory concentration (IC50) in assay [3] of 6.8 µM. Also, the RV in assay [2] is listed as 3%.

`O=C(O)c1cccc2ccc(/C=C/c3ccc(O)c(O)c3)nc12` displayed a Cytotoxicity in assay [1] of 0%. In assay [3], this compound had an IC50 of 12 µM. In assay [2], the RV was found to be 0%.

The compound `Nc1ccc(/C=C/c2ccc3ccc(C(=O)O)c(O)c3n2)cc1` had a Cytotoxicity in assay [1] of 40%. In assay [3], this compound registered a concentration for half-maximal inhibition (IC50) of 50 µM. Moreover, the RV in assay [2] was 8%.

In turn, `O=C(O)c1ccc2ccc(/C=C/c3cc(O)cc(/C=C/c4ccc5ccc(C(=O)O)c(O)c5n4)c3)nc2c1O` had a Cytotoxicity in assay [1] of 0%. Moreover, the NR entry in assay [4] is recorded as “Not reached”. This compound yielded an RV in assay [2] of 100%.

`O=C(O)c1ccc2ccc(/C=C/c3ccc(O)cc3O)nc2c1O` had a Cytotoxicity in assay [1] of 26%. Moreover, the IC50 in assay [3] is 80 µM. In assay [2], this compound displayed an RV of 42%.

Consider `O=C(O)c1ccc2ccc(/C=C/c3ccc4c(c3)OCO4)nc2c1O`, for which the Cytotoxicity in assay [1] stood at 40%. The same compound showed an IC50 in assay [3] of 10 µM. In assay [2], this compound registered an RV of 4%.

In turn, `O=C(O)c1ccc2ccc(/C=C/c3ccccc3)nc2c1O` came in with a Cytotoxicity in assay [1] of 100%. Moreover, the RV in assay [2] is listed as 0%.

Consider `O=C(O)c1ccc2ccc(/C=C/c3ccc(O)c(O)c3)nc2c1O`, for which the Cytotoxicity in assay [1] came out at 70%. The IC50 in assay [3] was found to be 1.3 µM. Further, the RV in assay [2] was 0%.

`Oc1ccc(/C=C/c2ccc3cccc(O)c3n2)cc1O` returned a Cytotoxicity in assay [1] of 78%. In assay [2], the RV stood at 1%.

Consider `O=C(O)c1ccc2ccc(/C=C/c3cc(Br)c(O)c(Br)c3)nc2c1O`, for which the Cytotoxicity in assay [1] was 8%. It took 30 µM to reach half-maximal inhibition in assay [3] (IC50). The compound also had an RV in assay [2] of 13%.

Compound `O=C(O)c1ccc2ccc(/C=C/c3ccco3)nc2c1O` showed a Cytotoxicity in assay [1] of 0%. The NR result in assay [4] was “Not reached”. The RV in assay [2] is recorded as 70%.

For `O=C(O)c1ccc2ccc(/C=C/c3ccsc3)nc2c1O`, in assay [1], the Cytotoxicity is 68%. For the same compound, in assay [2], the RV is reported as 0%.

Compound `O=C(O)c1ccc2nc(/C=C/c3ccc(O)c(O)c3)ccc2c1` displayed a Cytotoxicity in assay [1] of 0%. Also, inhibition in assay [3] was half-maximal at 20 µM (IC50). For the same compound, the RV in assay [2] is given as 4%.

In turn, `O=C(O)c1cc(/C=C/c2ccc3ccc(C(=O)O)c(O)c3n2)ccc1O` gave a Cytotoxicity in assay [1] of 0%. This compound also yielded an IC50 in assay [3] of 80 µM. This compound also registered an RV in assay [2] of 24%.

In assay [1], `COc1cc(/C=C/c2ccc3ccc(C(=O)O)cc3n2)ccc1O` displayed a Cytotoxicity of 30%. The midpoint of inhibition in assay [3], the IC50, lay at 20 µM. This compound registered an RV in assay [2] of 17%.

For the compound `COc1cc(/C=C/c2ccc3ccc(C(=O)O)c(O)c3n2)cc(OC)c1O`, the Cytotoxicity in assay [1] worked out at 17%. Further, in assay [3], the IC50 was 9 µM. The RV in assay [2] amounted to 0%.

Turning to `O=C(O)c1ccc2ccc(/C=C/c3cc(O)c(O)c(O)c3)nc2c1O`, in assay [1], the Cytotoxicity is on record as 90%. In assay [2], this compound had an RV of 0%.

`O=C(O)c1cccc2nc(/C=C/c3ccc(O)c(O)c3)ccc12`: the Cytotoxicity in assay [1] came to 0%. This compound also yielded an IC50 in assay [3] of 50 µM. The RV in assay [2] amounted to 5%.

On to `O=C(O)c1ccc2ccc(/C=C/c3ccc(F)c(F)c3)nc2c1O`, for which, in assay [1], the Cytotoxicity is listed as 91%. This compound also had an IC50 in assay [3] of 30 µM. The RV in assay [2] came out at 2%.

In turn, `O=C(O)c1ccc2ccc(/C=C/c3ccc(CO)cc3)nc2c1O` gave a Cytotoxicity in assay [1] of 17%. This compound displayed an IC50 in assay [3] of 110 µM. The RV in assay [2] is 55%.

The compound `O=C(O)c1ccc2ccc(/C=C/c3ccc(O)cc3)nc2c1O` registered a Cytotoxicity in assay [1] of 50%. The IC50 in assay [3] amounted to 95 µM. The compound further gave an RV in assay [2] of 26%.

`O=C(O)c1cc(C(=O)O)c2ccc(/C=C/c3ccc(O)c(O)c3)nc2c1` showed a Cytotoxicity in assay [1] of 0%. Moreover, in assay [3], the IC50 came out at 15 µM. Also, the RV in assay [2] is 5%.

`COc1cc(/C=C/c2ccc3ccc(C(=O)O)c(O)c3n2)cc(O)c1O`: the Cytotoxicity in assay [1] is reported as 14%. In addition, the midpoint of inhibition in assay [3], the IC50, lay at 12 µM. In assay [2], this compound returned an RV of 6%.

Consider `O=C(O)c1ccc2ccc(/C=C/c3ccc([N+](=O)[O-])cc3)nc2c1O`, for which, in assay [1], the Cytotoxicity is given as 74%. Moreover, the RV in assay [2] is on record as 6%.

On to `COc1ccc(/C=C/c2ccc3ccc(C(=O)O)c(O)c3n2)cc1O`, for which the Cytotoxicity in assay [1] was 57%. In addition, half-maximal inhibition in assay [3] (IC50) required 54 µM. The same compound returned an RV in assay [2] of 0%.

In assay [1], `O=C(O)c1ccc2ccc(/C=C/c3cccnc3)nc2c1O` returned a Cytotoxicity of 74%. In addition, in assay [4], the NR entry is “Not reached”. Besides, in assay [2], the RV is recorded as 74%.

For the compound `O=C(O)c1ccc2ccc(/C=C/c3cc(O)cc(O)c3)nc2c1O`, in assay [1], the Cytotoxicity amounted to 17%. Also, the NR result in assay [4] is reported as “Not reached”. The RV in assay [2] turned out to be 55%.

`COc1cc(/C=C/c2ccc3ccc(C(=O)O)c(O)c3n2)ccc1O` came in with a Cytotoxicity in assay [1] of 48%. Half-maximal inhibition in assay [3] (IC50) required 3 µM. In assay [2], this compound returned an RV of 12%.
